Structures are written as SMILES. In all, about 2,500 compounds went through this assay and about 1,200 (48%) were called active. So high a share suggests a set chosen from earlier hits. This is one part of the list. Unmarked numbers belong to inactive results.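 Rule for the calls: active = mean activation above the low control average plus 3 SD, as set in the primary screen (cut at about 12% in these data); inactive = the rest.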

The experiment deals with Troponin I, cardiac muscle (Homo sapiens) + Troponin T, cardiac muscle (Homo sapiens) + Troponin C, slow skeletal and cardiac muscles (Homo sapiens) (UniProt P19429+P45379+P63316). The experiment is described as follows: cardiac RTF calcium sensitivity activators, confirmation, biochemical, IANBD-TnC fluorescence, triplicate (AID 504383).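 Note: 0% = DMSO at 0.472 mM calcium and 100% = DMSO at 2.9 mM calcium.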 The settings on record: IANBD-labeled cardiac RTF, Ca2+ sensitivity fluorescence; at 7.2 µM; stronger effect = higher value; scaled from EC20 to saturating calcium; tested at EC20 calcium, 0.472 mM. The essentials:
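Assay system: labelled regulated thin filaments / Timing: 15 min at 25 °C / Detection: fluorescence intensity of labelled filaments / Measure: fluorescence gain scaled between EC20 and EC100 calcium controls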
For `CC1(C)CC2(CCCN(C(=S)Nc3ccccc3)C2)CCO1` (stereo not given), the activation was 17.2% (active). Consider `CC(C)(C)OC(=O)N1CC=C2C(C#N)=C(N)C(C#N)(C#N)C(c3cccs3)C2C1` (stereo not given), for which the activation was 8.81%. As to `CCCCNc1ccc2c3c(cccc13)C(=O)N(CCCC)C2=O`, the activation is 5.54%. For `CCCCCCN1C=CC(=C/C=C(\C#N)C(=O)OCC)C=C1`, the activation was 501% (active). Regarding `Cc1sc2nc(COC(=O)c3cccc(S(=O)(=O)N(C)c4ccccc4)c3)[nH]c(=O)c2c1C`, the activation was 2.91%. `Cc1ccc2[nH]c(C)c(/C=C/c3cc[n+](C)cc3)c2c1`: the activation is 171% (active).

Take `Cc1cc(=O)oc2c3c(cc(OCC(=O)NCc4ccccn4)c12)OC(C)(C)CC3`: the activation is 2.15%. Regarding `O=C1c2ccccc2-c2onc3ccc(NCc4ccco4)c1c23`, the activation was 1.47%. Next, `CC1(C)CC(=O)C2=C(C1)OC(N)=C(C#N)C21CCN(Cc2ccccc2)CC1`: 12.4% (active); `CSC1=NSC2=NC(=O)/C(=C/c3coc4ccccc4c3=O)C(=N)N12`: 3.64%. Next, `CCOC(=O)CC(=O)CSc1nc(-c2ccc3c(c2)OCO3)cc(C(F)(F)F)c1C#N`: 13.6% (active).

Consider `O=C(CNC(=O)c1cccc(Cl)c1)N/N=C/c1cccnc1`, for which the activation is 11%. The value for `CCOC(=O)C1CCCN(C2=NC(=O)/C(=C/c3ccc(O)c(OC)c3)S2)C1` (stereo not given) was -0.88%; that for `COc1ccccc1NCC(=O)NC(=O)NC1CCCCC1` was 13.1% (active). As for `Cc1ccc(C(=O)N(C)CC(=O)Nc2cccc(F)c2)cc1S(=O)(=O)N1CCCCC1`, the activation is 6.56%. Regarding `Cn1nc([N+](=O)[O-])c(C(C#N)c2ccccn2)c(Cl)c1=O` (stereo not given), the activation is 8.7%. Regarding `CCN(CC)c1ccc(/C=C2/SC(=O)N(C(C)C)C2=O)o1`, the activation was 15.2% (active). Regarding `NS(=O)(=O)c1ccc(N2N=C(c3ccccc3)CC2c2ccccc2)cc1` (stereo not given), the activation was 31% (active).

In the case of `O=C1CCC[C@@H]2C[C@@]3(C[C@@H]4CCN1[C@H]24)Nc1cc([N+](=O)[O-])ccc1NC3=NC1CCCCC1`, the activation was 41.2% (active). As for `CC1=Nc2ccccc2/C1=C\c1nc(-c2ccc(C(F)(F)F)cc2)oc1O`, the activation was 7.9%.

With `O=C(NCc1ccco1)C1Cc2ccccc2CN1C(=O)c1ccco1` (stereo not given), the activation is 2880% (active).

Take `COc1ccc(-c2ccc(C3C(C#N)=C(N)Oc4n[nH]c(C)c43)o2)cc1` (stereo not given): the activation is 53.6% (active). The value for `COC(=O)C1C2CC3c4[nH]c5cc(OC)ccc5c4CCN3CC2CC(OC(=O)CC(C)=O)C1OC` (stereo not given) was 7.14%.

On to `CC(=O)Nc1ccc(N=Cc2nc(-c3ccc(C)cc3)oc2O)cc1`, for which the activation is 33.1% (active). As to `CCn1c(SCC(=O)c2ccc(Cl)cc2)nnc1C(C)C`, the activation is 13.2% (active). In the case of `COc1ccc(/C=C2\CC/C(=C\c3ccc(OC)cc3OC)C2=O)c(OC)c1`, the activation is 50.4% (active).

For `CCCCCCc1cc2cc(-c3nnc(-c4ccccc4)o3)c(=O)oc2cc1O`, the activation is 4.49%.

In the case of `CCC(C)NC(=O)C1CC(=O)N(CCc2ccc(F)cc2)C1` (stereo not given), the activation is 331% (active). As to `CCCCC1=CC2=C(c3ccco3)C(=O)C(C)(OC(=O)c3ccc(OC)cc3)C(=O)C2=CN1CCc1ccccn1` (stereo not given), the activation is 25.8% (active). Take `Cn1c(=O)c2c(nc(NCCNC(=O)c3ccco3)n2Cc2ccccc2Cl)n(C)c1=O`: the activation was 7.43%. In the case of `O=C(NCC1CCCO1)c1c(O)nc2sccn2c1=O` (stereo not given), the activation is 17.7% (active). As for `Nc1ccc2c3c(cccc13)C(=O)N(c1ccccc1)C2=O`, the activation is 10.9%.

In the case of `CC(=O)Nc1sc2c(c1-c1nc3ccccc3s1)CCN(C(C)C)C2`, the activation is 10.5%.

For `N#CC1(C#N)C(c2ccccc2)OC23CCCCC2C1(C#N)C(=N)O3` (stereo not given), the activation was -2.46%. Turning to `O=C(/C=C/c1cn(CC(O)CN2CCCCC2)c2ccccc12)c1cccs1` (stereo not given), the activation was 55.5% (active). For `Cc1ccc(C(=O)/C=C/c2cn(CC(O)CN3CCOCC3)c3ccccc23)cc1` (stereo not given), the activation was -2.05%. On to `Cc1ccc(/C=C2/SC(=O)NC2=S)o1`, for which the activation is 29.6% (active).

Take `CCCCNC(=O)Nc1nnc(-c2ccccc2)o1`: the activation is 10.1%. For `Cc1cccn2c(=O)c(/C=C3\SC(=S)NC3=O)c(NCCCN3CCOCC3)nc12`, the activation was 63.9% (active). For `COc1ccc(/C=N/NC(=O)C(Cc2c[nH]c3ccccc23)NC(=O)OCC(C)C)cc1[N+](=O)[O-]` (stereo not given), the activation was 7.99%. As to `COCCCNc1c2c3c(cccc3[nH]c1=O)C(=O)c1ccccc1-2`, the activation was 13.2% (active). Take `Cc1ccc(-c2nc(N)sc2CC(=O)OCC(=O)NCCC(C)C)cc1`: the activation was 10.3%. In the case of `CCn1cc(C(=O)NCCC(=O)NCCO)c(=O)c2cc3c(cc21)OCO3`, the activation was 57.2% (active). As for `COc1cccc2c1C(=O)c1c(O)c3c(c(O)c1C2=O)CC(O)(C(C)=NNC(=O)c1ccc(Cl)c(Cl)c1)CC3OC1CC(N)C(O)C(C)O1` (stereo not given), the activation is 5.43%. Next, `CCOC(=O)c1ccc[n+](CC(=O)Nc2cc(C(F)(F)F)ccc2Cl)c1`: 13% (active); `CC1(C)CC(=O)C=C(Nc2ccccc2N)C1`: 31.4% (active); `CN(C)C(CNC(=O)CSc1nc2ccccc2c(=O)n1Cc1ccco1)c1ccccc1` (stereo not given): 12.1% (active). Consider `NC(=O)c1c(NC(=O)c2ccccc2)sc2c1CCN(Cc1ccccc1)C2`, for which the activation is 105% (active). As for `Cc1cc(C)n(NC(=S)NC2CCCCC2)c(=O)c1C#N`, the activation was 7.29%. Turning to `CCN(C(=O)CN1CCCc2cc(C)ccc21)c1c(N)n(Cc2ccccc2)c(=O)[nH]c1=O`, the activation was 6.97%. `COC(=O)c1ccc2c(c1)C(C)(C)C(/C=C/c1ccccc1O)=[N+]2C`: the activation was 7.52%. Regarding `COC(=O)c1sccc1NC(=O)CSCC(=O)O`, the activation is 0.67%.

In the case of `COc1ccc(/C=N/Nc2ncc(C(F)(F)F)cc2Cl)cc1OC`, the activation was -2.64%. For `COc1ccc(NC(=O)CC2C(=O)N(Cc3ccco3)C(=S)N2C(C)C)cc1` (stereo not given), the activation is 41.6% (active). Next, `Cc1ccc(S(=O)(=O)Nc2ccc3ncccc3c2[N+](=O)[O-])cc1`: 11.6%.
